Measurements published in ChEMBL document CHEMBL3259611, “Suppression of inflammatory responses by handelin, a guaianolide dimer from Chrysanthemum boreale, via downregulation of NF-κB signaling and pro-inflammatory cytokine production” (J Nat Prod, 2014).
Activity calls are given as the source filed them. The rule behind the calls is not given here.

Legend:
RAW264.7 [1] = assay: Antiinflammatory activity in mouse RAW264.7 cells assessed as inhibition of LPS-induced nitric oxide production at 40 uM administered 30 mins prior to LPS challenge measured after 20 hrs by Griess assay relative to control; assay type: functional
In short: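 RAW 264.7 cells at 3 × 10^5 cells/mL in phenol red-free 10% FBS DMEM, pretreated for 30 min, then given 1 μg/mL LPS for 20 h. Nitrite in the medium was read by Griess reaction at 540 nm against a sodium nitrite standard curve. % inhibition was calculated versus vehicle control, and IC50 by nonlinear regression. Mean ± SD of triplicates.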

RAW264.7 [2] = assay: Antiinflammatory activity in mouse RAW264.7 cells assessed as inhibition of LPS-induced iNOS protein expression after 16 hrs by Western blotting analysis; assay type: functional, cell-based
RAW264.7 [3] = assay: Antiinflammatory activity in mouse RAW264.7 cells assessed as inhibition of LPS-induced iNOS mRNA expression at 40 uM after 5 hrs by RT-PCR analysis relative to control; assay type: functional
In short: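 RAW 264.7 cells exposed to 1 μg/mL LPS with or without compound for 5 h. Total RNA was analysed by RT-PCR: 25−30 cycles with annealing at 55 °C. Products were separated on 2% agarose gel with SYBR-Safe staining. Experiments in triplicate.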

[4] = target: T1, Nuclear factor NF-kappa-B p105 subunit (Mus musculus) (UniProt P25799); assay: Inhibition of LPS-induced NFkappaB P50 protein nuclear translocation in mouse RAW264.7 cells at 10 uM after 30 mins by Western blotting analysis relative to control; assay type: cell-based
T1 sequence (whole entry): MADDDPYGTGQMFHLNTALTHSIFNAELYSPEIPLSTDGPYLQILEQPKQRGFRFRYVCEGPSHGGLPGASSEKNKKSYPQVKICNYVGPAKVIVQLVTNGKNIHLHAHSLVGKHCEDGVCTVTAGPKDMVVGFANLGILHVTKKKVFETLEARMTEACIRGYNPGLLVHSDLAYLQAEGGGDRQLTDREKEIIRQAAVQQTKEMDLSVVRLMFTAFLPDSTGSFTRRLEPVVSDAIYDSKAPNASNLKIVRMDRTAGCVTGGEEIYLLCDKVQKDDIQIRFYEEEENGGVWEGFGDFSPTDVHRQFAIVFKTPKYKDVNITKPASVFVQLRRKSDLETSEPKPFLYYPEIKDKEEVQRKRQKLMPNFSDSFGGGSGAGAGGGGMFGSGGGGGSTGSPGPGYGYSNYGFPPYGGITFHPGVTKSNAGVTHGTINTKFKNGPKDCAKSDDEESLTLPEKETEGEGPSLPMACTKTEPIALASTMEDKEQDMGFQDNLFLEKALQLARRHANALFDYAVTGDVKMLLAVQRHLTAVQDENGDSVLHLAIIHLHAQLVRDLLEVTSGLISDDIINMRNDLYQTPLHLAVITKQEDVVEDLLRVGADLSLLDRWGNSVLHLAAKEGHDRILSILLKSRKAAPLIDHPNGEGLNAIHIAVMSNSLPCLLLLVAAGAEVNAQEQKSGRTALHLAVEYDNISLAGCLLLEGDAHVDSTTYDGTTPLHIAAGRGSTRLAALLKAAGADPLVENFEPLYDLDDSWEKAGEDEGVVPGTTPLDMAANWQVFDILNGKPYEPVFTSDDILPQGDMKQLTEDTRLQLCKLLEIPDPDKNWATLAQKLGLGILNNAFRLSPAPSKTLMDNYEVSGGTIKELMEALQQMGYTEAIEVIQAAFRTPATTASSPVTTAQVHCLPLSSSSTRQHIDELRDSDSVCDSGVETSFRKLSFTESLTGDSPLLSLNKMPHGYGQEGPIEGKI
In short: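 Macrophages were exposed to compound for 30 min before LPS stimulation, with proteins extracted 30 min later. Nuclear extracts were prepared in Tris/KCl/NP-40 lysis buffer, then 420 mM NaCl buffer, and the cytosolic fraction was kept for IκB-α. Western blot on PVDF with ECL detection. Tests in triplicate; representative of three separate experiments.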

RAW264.7 [5] = assay: Antiinflammatory activity in mouse RAW264.7 cells assessed as inhibition LPS-induced TNF-alpha protein expression after 4 hrs by Western blotting analysis; assay type: functional, cell-based
In short: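 RAW 264.7 cells stimulated with LPS (1 μg/mL) with or without compound for 4 h. Lysates were resolved by 6−15% SDS-PAGE and blotted to PVDF. Blocked in 5% milk/PBST, primary antibody overnight at 4 °C, secondary antibody 2 h, detected by ECL. Triplicate, representative of three experiments.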

RAW264.7 [6] = assay: Antiinflammatory activity in mouse RAW264.7 cells assessed as inhibition LPS-induced TNF-alpha mRNA expression at 10 uM after 4 hrs by RT-PCR analysis relative to control; assay type: functional
In short: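 RAW 264.7 cells stimulated with LPS (1 μg/mL) with or without compound for 4 h. Total RNA was isolated and cytokine mRNA was analysed by RT-PCR: 94 °C 4 min, then 25−30 cycles of 94/55/72 °C for 30 s each, then 72 °C 5 min. Products were run on 2% agarose and stained with SYBR-Safe. Triplicate, representative of three experiments.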

Rattus norvegicus [7] = assay: Antiinflammatory activity in rat paw edema model assessed as inhibition of carrageenan-induced paw edema at 20 mg/kg, po administered 30 mins prior to carrageenan challenge measured after 4 hrs relative to vehicle-treated control; assay type: functional
In short: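 Male Sprague–Dawley rats (150–170 g, 5 weeks old); compound dissolved in 0.5% CMC-Na and given orally 30 min before subplantar injection of 0.1 mL 1% carrageenan suspension in saline into the right hind paw, with saline injected into the left. Paw volume read by plethysmometer at 0 h and up to 6 h; n = 6.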

Rattus norvegicus [8] = assay: Antiinflammatory activity in rat paw edema model assessed as inhibition of carrageenan-induced COX2 protein expression in paw tissue at 20 mg/kg, po administered 30 mins prior to carrageenan challenge measured after 6 hrs by Western blotting analysis relative to vehicle-treated control; assay type: functional, organism-based; set-up: dose 20 mg/kg
In short: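 SD rats received compound orally in 0.5% CMC-Na 30 min before subplantar injection of 0.1 mL 1% carrageenan in saline. Paws were removed at 6 h, homogenized, and iNOS, COX-2 and IL-1β were assessed by Western blot. Triplicate, representative of three experiments.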

RAW264.7 [9] = assay: Antiinflammatory activity in mouse RAW264.7 cells assessed as inhibition of LPS-induced iNOS protein expression at 10 uM after 16 hrs by Western blotting analysis relative to control; assay type: functional
In short: (§1)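 RAW 264.7 cells given LPS (1 μg/mL) with or without compound for 16 h. Cell lysates were Western blotted for iNOS and COX-2 (6−15% SDS-PAGE, PVDF, ECL detection). Performed in triplicate.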

RAW264.7 [10] = assay: Antiinflammatory activity in mouse RAW264.7 cells assessed as inhibition of LPS-induced iNOS protein expression at 20 uM after 16 hrs by Western blotting analysis relative to control; assay type: functional; in short: as §1
[11] = target: Transcription factor p65 (Mus musculus) (UniProt Q04207); assay: Inhibition of LPS-induced NF-kappaB p65 binding to DNA in mouse RAW264.7 cells at 10 to 40 uM after 1.5 hrs by spectrophotometry in presence of mutant oligonucleotide; assay type: cell-based
Sequence of Transcription factor p65 (Mus musculus) (Q04207 whole entry): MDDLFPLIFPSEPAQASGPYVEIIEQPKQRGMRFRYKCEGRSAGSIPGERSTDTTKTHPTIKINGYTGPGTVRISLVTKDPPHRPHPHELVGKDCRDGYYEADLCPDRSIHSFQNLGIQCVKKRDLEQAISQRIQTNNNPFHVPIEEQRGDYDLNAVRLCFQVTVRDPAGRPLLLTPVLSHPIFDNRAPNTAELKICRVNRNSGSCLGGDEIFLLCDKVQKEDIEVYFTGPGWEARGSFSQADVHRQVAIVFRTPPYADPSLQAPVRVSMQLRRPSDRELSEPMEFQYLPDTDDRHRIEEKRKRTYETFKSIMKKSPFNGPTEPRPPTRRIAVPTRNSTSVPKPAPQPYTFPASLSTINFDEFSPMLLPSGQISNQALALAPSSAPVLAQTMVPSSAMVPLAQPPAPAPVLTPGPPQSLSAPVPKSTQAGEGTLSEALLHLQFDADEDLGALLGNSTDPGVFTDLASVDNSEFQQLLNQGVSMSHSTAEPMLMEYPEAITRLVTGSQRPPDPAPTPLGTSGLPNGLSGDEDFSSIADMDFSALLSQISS

## C=C1C(=O)O[C@@H]2[C@@H]3[C@@]4(C=C[C@@]3(C)[C@]3(C4)C(=O)O[C@@H]4[C@H]5C(C)=CC[C@H]5[C@](C)(O)C[C@H](OC(C)=O)[C@H]43)[C@](C)(O)CC[C@@H]12
RAW264.7 [1]
  inhibition (INH): 98%
RAW264.7 [2]
  inhibition: Dose-dependent effect
RAW264.7 [3]
  fold change (FC): 0.58
[4]
  inhibition: Active
RAW264.7 [5]
  inhibition: Dose-dependent effect
RAW264.7 [6]
  fold change (FC): 0.66
  inhibition: Active
Rattus norvegicus [7]
  inhibition in vivo at 20 mg/kg: 35%
Rattus norvegicus [8]
  inhibition: Active
RAW264.7 [9]
  fold change (FC): 0.61
RAW264.7 [10]
  fold change (FC): 0.29
[11]
  inhibition: Active
